# Laboratory results: paper PMC10354499 (RSC Advances, 2023)
# Experiments:
# MCF-7 cells = details: read-out: IC50 (MCF-7); known breast cancer antineoplastic drug; cited from earlier work
# HEK-293 cells = test: Selective toxicity, MTT assay in HEK-293 cells; type: cell-based, human; details: at respective MCF-7 IC50 concentration, 24 hours, MTT
# Method in brief: (§1)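 HEK-293 cells were grown in DMEM with 10% FBS, 1% penicillin–streptomycin, 1% L-glutamine and 2.5% HEPES. Cells were seeded at 15 000 cells/well, held 24 h (37 °C, 5% CO2), then exposed to test compound for 24 h. MTT (5 mg mL−1 in PBS) plus medium was added for 4 h, then aspirated, and formazan was dissolved in DMSO. Absorbance was read at 570/690 nm; percentage viability by formula, triplicate.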
# CT-DNA relative to BSA = test: Relative stability constant ln; details: natural logarithm of ratio of CT-DNA to BSA binding constants
# Method in brief: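 KDNA: CT-DNA (0–8 μM) was titrated against 20 μM test compound in PBS with ~2% (v/v) DMSO final. Mixtures were incubated 10 min and read by UV-vis, with DNA absorbance cancelled in the reference. KDNA was the slope/intercept ratio of [DNA]/(εa−εf) vs [DNA] (Wolfe–Shimer). KBSA: 0–10 μM compound was added to 6 μM BSA in PBS pH 7.2, 10 min at 25 °C, A280 read, Benesi–Hildebrand fit.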
# [1] = Selective toxicity, MTT assay in HEK-293 cells; type: cell-based, human; details: human, HEK-293 cells
# Method in brief: as §1
SMILES,IC50 (MCF-7 cells) [µM],cell viability (HEK-293) (HEK-293 cells) [%],ln(KDNA/KBSA) (CT-DNA relative to BSA),viability at 24 h [1] [%]
"CC[C@]1(O)C[C@@H]2CN(CCc3c([nH]c4ccccc34)[C@@](C(=O)OC)(c3cc4c(cc3OC)N(C)[C@H]3[C@@](O)(C(=O)OC)[C@H](OC(C)=O)[C@]5(CC)C=CCN6CC[C@]43[C@@H]65)C2)C1 [Vinoblastine, vinblastine]",10.2 ± 0.39,–,–,–
"CC1(C)CC(=O)C2=C(C1)Oc1ncnc(Nc3cccc(-[c-]4cccc4)c3)c1C2c1ccccc1F.[Fe+2].c1cc[cH-]c1 (centres unmarked) [Compound 3j, 4-((3-Ferrocenylphenyl)amino)-5-(2-fluorophenyl)-8,8-dimethyl-5,7,8,9-tetrahydro-6H-chromeno[2,3-d]pyrimidin-6-one]",–,107.43,highest,–
"CC1(C)CC(=O)C2=C(C1)Oc1ncnc(Nc3ccccc3)c1C2c1ccccc1F (centres unmarked) [Compound 3a, 5-(2-Fluorophenyl)-8,8-dimethyl-4-(phenylamino)-5,7,8,9-tetrahydro-6H-chromeno[2,3-d]pyrimidin-6-one]",–,–,lowest,96.6
